{"source": "paper PMC6336391", "about": "(Journal of the American Chemical Society, 2018)", "key": {"bovine serum albumin [1]": {"biological_target": "T1, bovine serum albumin (Bos taurus, UniProt P02769)", "T1 sequence (P02769 25-607)": "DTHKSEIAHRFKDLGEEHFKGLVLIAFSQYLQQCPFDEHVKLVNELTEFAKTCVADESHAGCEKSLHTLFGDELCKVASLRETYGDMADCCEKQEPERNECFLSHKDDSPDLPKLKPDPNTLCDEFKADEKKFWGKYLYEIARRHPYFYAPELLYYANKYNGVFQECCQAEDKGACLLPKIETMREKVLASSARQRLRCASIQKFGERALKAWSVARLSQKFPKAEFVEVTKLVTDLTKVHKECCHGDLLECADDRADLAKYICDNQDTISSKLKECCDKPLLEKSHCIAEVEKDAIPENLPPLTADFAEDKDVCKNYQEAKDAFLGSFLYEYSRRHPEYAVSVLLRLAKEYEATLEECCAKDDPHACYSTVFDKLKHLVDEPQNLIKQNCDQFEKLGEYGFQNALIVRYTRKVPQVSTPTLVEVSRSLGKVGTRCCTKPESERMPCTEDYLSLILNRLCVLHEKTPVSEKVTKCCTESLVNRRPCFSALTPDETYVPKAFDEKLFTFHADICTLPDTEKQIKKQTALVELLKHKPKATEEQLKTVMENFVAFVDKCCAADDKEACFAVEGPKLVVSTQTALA", "experiment": "Bovine serum albumin binding by tryptophan fluorescence quenching"}, "HUVECs": {"tested_on": "HUVECs", "experiment": "MTT cytotoxicity in normal human cells", "type": "cell-based", "conditions": "up to 100 μM"}, "A549 cells": {"tested_on": "A549 cells", "experiment": "MTT toxicity in A549 cells with added BSA", "type": "cell-based, human", "conditions": "BSA 0.6 mM", "procedure,_shortened": "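MTT viability assay in human A549 alveolar adenocarcinoma cells with added BSA (0.6 mM). Test compounds were tested under non-illuminated and illuminated conditions. Percent viability was plotted against concentration. IC50 was fitted by four-parameter nonlinear regression, only where viability fell by at least 50%.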"}, "[2]": {"tested_on": "RAW 264.7 murine macrophage cells", "experiment": "MTT cytotoxicity in RAW 264.7 cells with added BSA", "type": "cell-based", "procedure,_shortened": "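MTT viability assay in murine RAW 264.7 macrophages with added bovine serum albumin. Test compounds were screened under both non-illuminated and illuminated conditions.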"}, "TNF-α [3]": {"tested_on": "TNF-α", "experiment": "Suppression of LPS-induced TNF-α production in RAW 264.7 cells", "type": "cell-based, murine", "conditions": "BSA 0.6 mM; for effect on TNF-α: LPS 1 μg/mL", "procedure,_shortened": "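RAW 264.7 murine macrophages with added BSA (0.6 mM) and test compound, kept either illuminated or dark. Plates were then treated with LPS (1 μg/mL final) for 1 h. TNF-α in each well's supernatant was measured by commercial ELISA. Means ± SEM from three independent experiments. Two-way ANOVA with Tukey post hoc tests against the LPS control and illuminated versus dark.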"}, "TNF-α [4]": {"tested_on": "TNF-α", "conditions": "RAW 264.7 murine macrophages; cited from earlier work"}, "bovine serum albumin [5]": {"biological_target": "T1, bovine serum albumin", "conditions": "22 °C, cited from earlier work"}, "[6]": {"conditions": "read-out: IC50 A549, non-illuminated"}, "[7]": {"conditions": "read-out: IC50 RAW 264.7, non-illuminated"}}, "note": "Several values for one entry are separate records, joined by “and”; a condition that tells them apart may be missing. Identical values can stand only once. Like-named read-outs stand apart in the source and are kept apart here."}
{"compound": "3-hydroxybenzo[g]quinolone [Compound 1]", "values": [{"measurement": "KSV (binding constant with BSA)", "setting": "bovine serum albumin [1]; 22 °C, 4% DMSO:Tris buffer pH 7.4, 0.1 M NaCl", "value": "2.9e+06", "unit": "M⁻¹"}, {"measurement": "Ka (ibuprofen)", "setting": "bovine serum albumin [1]; 22 °C, in the presence of ibuprofen (Site II)", "value": 980000, "unit": "M⁻¹"}, {"measurement": "Ka (warfarin)", "setting": "bovine serum albumin [1]; 22 °C, in the presence of warfarin (Site I)", "value": 610000, "unit": "M⁻¹"}, {"measurement": "fold stronger binding to BSA than Flav-1", "setting": "bovine serum albumin [1]; relative to Flav-1", "value": "approximately 900 fold"}, {"measurement": "cell viability", "setting": "HUVECs", "value": "greater than 50%"}, {"measurement": "IC50", "setting": "A549 cells; [6]", "value": "> 100", "unit": "µM"}, {"measurement": "IC50", "setting": "[2]; [7]", "value": "40.2 ± 1.44", "unit": "µM"}, {"measurement": "TNF-α level", "setting": "TNF-α [3]; 80 nM, illuminated (blue LED array, 1 hr), LPS 1 μg/mL 1 h", "value": "almost completely suppressed"}, {"measurement": "effect on TNF-α", "setting": "TNF-α [3]; non-illuminated", "value": "dose-dependent decrease"}]}
{"compound": "NCC(=O)O.[C-]#[O+].[C-]#[O+].[C-]#[O+].[Cl][Ru]", "note": "[CORM-3]", "values": [{"measurement": "concentration at which effects on TNF-α expression start", "setting": "TNF-α [4]", "value": 10, "unit": "µM"}]}
{"compound": "O=C(Nc1cc2ccccc2cc1C(=O)O)c1ccccc1", "note": "[Compound 3, 3-(benzoylamino)-2-naphthalenecarboxylic acid]", "values": [{"measurement": "IC50", "setting": "A549 cells; Homo sapiens, A549, read-out: IC50 A549, non-illuminated", "value": "> 100", "unit": "µM"}, {"measurement": "IC50", "setting": "A549 cells; [6]", "value": "> 100", "unit": "µM"}, {"measurement": "IC50 A549 (illuminated)", "setting": "A549 cells; visible light illumination (in situ CO release)", "value": "non-toxic"}, {"measurement": "IC50", "setting": "[2]; Mus musculus, RAW264.7, read-out: IC50 RAW 264.7, non-illuminated", "value": "> 100", "unit": "µM"}, {"measurement": "IC50", "setting": "[2]; [7]", "value": "> 100", "unit": "µM"}, {"measurement": "effect on TNF-α", "setting": "TNF-α [3]; illuminated", "value": "lack of any effect"}]}
{"compound": "O=c1c(O)c(-c2ccccc2)oc2cc3ccccc3cc12", "note": "[Flav-1, 3-hydroxybenzo[g]flavone, reference compound]", "values": [{"measurement": "cell viability", "setting": "HUVECs", "value": "greater than 50%"}, {"measurement": "IC50", "setting": "A549 cells; [6]", "value": "82 µM and 81.9 µM"}, {"measurement": "IC50 RAW 264.7", "setting": "[2]; non-illuminated", "value": "nontoxic"}, {"measurement": "IC50", "setting": "[2]; [7]", "value": "> 100", "unit": "µM"}, {"measurement": "Ka (ibuprofen)", "setting": "bovine serum albumin [5]; in the presence of ibuprofen", "value": 2600, "unit": "M⁻¹"}, {"measurement": "Ka (warfarin)", "setting": "bovine serum albumin [5]; in the presence of warfarin", "value": 360, "unit": "M⁻¹"}]}
{"compound": "BSA-Ru(CO)2 conjugate: adduct formed by albumin binding of CORM-3", "values": [{"measurement": "concentration at which effects on TNF-α expression start", "setting": "TNF-α [4]", "value": 4.5, "unit": "µM"}]}
